Experiments:
[1] = Half life in human liver microsomes at 3 uM up to 45 mins in presence of NADPH by LC-MS/MS analysis; type: ADME, microsome
[2] = Half life in Sprague-Dawley rat liver microsomes at 3 uM up to 45 mins in presence of NADPH by LC-MS/MS analysis; type: ADME, microsome
CYP2D6 = CYP2D6 (Homo sapiens, UniProt P10635); assay: Drug metabolism assessed as human CYP2D6-mediated compound degradation by measuring half life at 5 uM up to 45 mins in presence of NADPH by LC-MS/MS analysis; type: ADME
Sequence of CYP2D6 (P10635 whole entry, canonical isoform): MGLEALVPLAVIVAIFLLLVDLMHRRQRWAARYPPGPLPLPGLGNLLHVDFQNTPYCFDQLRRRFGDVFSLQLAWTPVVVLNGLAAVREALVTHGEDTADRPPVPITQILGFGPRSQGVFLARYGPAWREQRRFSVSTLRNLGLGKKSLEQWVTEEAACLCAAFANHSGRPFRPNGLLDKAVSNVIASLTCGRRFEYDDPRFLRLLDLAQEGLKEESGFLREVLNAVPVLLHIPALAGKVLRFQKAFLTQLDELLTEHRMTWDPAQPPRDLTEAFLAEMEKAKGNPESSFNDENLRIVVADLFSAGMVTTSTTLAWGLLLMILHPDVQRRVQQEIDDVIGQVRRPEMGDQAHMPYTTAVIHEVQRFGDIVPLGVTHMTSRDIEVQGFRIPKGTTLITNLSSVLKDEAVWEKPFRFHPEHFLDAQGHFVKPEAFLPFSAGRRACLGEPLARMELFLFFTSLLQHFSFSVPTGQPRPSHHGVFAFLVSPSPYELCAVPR

[3] = molecular target: T1, Carnitine O-palmitoyltransferase 1, muscle isoform (Rattus norvegicus, UniProt Q63704); assay: Inhibition of Wistar rat heart mitochondrial CPT-1 assessed as reduction in conversion of palmitoyl CoA and L-carnitine into palmitoylcarnitine preincubated for 3 mins followed by L-carnitine and palmitoyl CoA addition measured for 3.5 mins by spectrophotometric analysis
T1 sequence (Q63704 whole entry): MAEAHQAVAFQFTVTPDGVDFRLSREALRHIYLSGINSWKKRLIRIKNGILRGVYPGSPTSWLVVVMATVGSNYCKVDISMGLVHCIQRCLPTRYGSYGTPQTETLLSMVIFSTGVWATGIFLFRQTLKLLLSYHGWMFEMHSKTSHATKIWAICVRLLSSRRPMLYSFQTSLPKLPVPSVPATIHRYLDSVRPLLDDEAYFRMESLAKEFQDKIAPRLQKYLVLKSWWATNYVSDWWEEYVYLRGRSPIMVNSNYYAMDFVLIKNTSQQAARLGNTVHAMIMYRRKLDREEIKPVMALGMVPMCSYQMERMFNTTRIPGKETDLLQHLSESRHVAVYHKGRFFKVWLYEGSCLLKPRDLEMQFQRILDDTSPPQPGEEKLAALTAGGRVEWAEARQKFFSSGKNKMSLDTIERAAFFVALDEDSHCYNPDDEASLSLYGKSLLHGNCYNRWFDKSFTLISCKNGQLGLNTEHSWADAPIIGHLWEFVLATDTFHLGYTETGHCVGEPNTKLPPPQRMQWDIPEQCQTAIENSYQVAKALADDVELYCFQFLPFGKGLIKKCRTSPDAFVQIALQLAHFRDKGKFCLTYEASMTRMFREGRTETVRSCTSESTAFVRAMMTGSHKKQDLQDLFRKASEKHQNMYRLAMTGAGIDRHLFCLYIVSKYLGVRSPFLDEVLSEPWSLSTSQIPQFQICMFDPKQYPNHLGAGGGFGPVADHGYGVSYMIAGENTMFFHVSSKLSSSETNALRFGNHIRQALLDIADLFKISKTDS

[4] = Stability of the compound in pH 7.4 PBS buffer at 37 degC after 1 hr; type: physicochemical; settings: pH 7.4, 1 h
Procedure, shortened: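 Compound incubated 1 h in pH 7.4 PBS at 37 °C, then checked for decomposition.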

[5] = Drug uptake in BALB/c mouse myocardium at 10 mg/kg, po administered via gavage every 24 hrs for 7 days measured 1 hr post last dose by LC-MS/MS analysis; type: ADME, organism-based; settings: read-out: Drug uptake
Procedure, shortened: (§1)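 Male BALB/c mice, daily oral gavage at 10 mg/kg. Plasma and myocardium sampled 1, 4, 8 and 24 h after dosing, n = 3 per timepoint. […] Myocardium:plasma ratios taken from drug concentration or from AUC. Student's t-test used.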

[6] = Plasma concentration in BALB/c mouse at 10 mg/kg, po administered via gavage every 24 hrs for 7 days measured at 1 hr post last dose by LC-MS/MS analysis; type: ADME, organism-based; procedure, shortened: as §1
[7] = Plasma concentration in BALB/c mouse at 10 mg/kg, po administered via gavage every 24 hrs for 7 days measured 4 hrs post last dose by LC-MS/MS analysis; type: ADME, organism-based; procedure, shortened: as §1
[8] = Plasma concentration in BALB/c mouse at 10 mg/kg, po administered via gavage every 24 hrs for 7 days measured 8 hrs post last dose by LC-MS/MS analysis; type: ADME, organism-based; procedure, shortened: as §1
[9] = Drug uptake in BALB/c mouse myocardium at 10 mg/kg, po administered via gavage every 24 hrs for 7 days measured 4 hrs post last dose by LC-MS/MS analysis; type: ADME, organism-based; settings: read-out: Drug uptake; procedure, shortened: as §1
[10] = Drug uptake in BALB/c mouse myocardium at 10 mg/kg, po administered via gavage every 24 hrs for 7 days measured 8 hrs post last dose by LC-MS/MS analysis; type: ADME, organism-based; settings: read-out: Drug uptake; procedure, shortened: as §1
[11] = AUC (0 to 24 hrs) in BALB/c mouse plasma at 10 mg/kg, po administered via gavage every 24 hrs for 7 days measured post last dose by LC-MS/MS analysis; type: ADME, organism-based; set-up: dose 10 mg/kg, time < 24 hr, route oral; procedure, shortened: as §1
[12] = AUC (0 to 24 hrs) in BALB/c mouse myocardium at 10 mg/kg, po administered via gavage every 24 hrs for 7 days measured post last dose by LC-MS/MS analysis; type: ADME, organism-based; set-up: time < 24 hr, dose 10 mg/kg, route oral; procedure, shortened: as §1
[13] = Plasma concentration in Sprague-Dawley rat at 10 mg/kg, po administered via gavage every 24 hrs measured at 1 hr post dose by LC-MS/MS analysis; type: ADME, organism-based
Procedure, shortened: (§2)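 Male Sprague-Dawley rats, daily oral dosing at 10 mg/kg. Plasma sampled at 1, 2, 4, 8 and 24 h after dosing, n = 3 per timepoint. Myocardium measured at 1 and 8 h. Myocardium:plasma ratio taken from drug concentration.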

[14] = Plasma concentration in Sprague-Dawley rat at 10 mg/kg, po administered via gavage every 24 hrs measured at 2 hrs post last dose by LC-MS/MS analysis; type: ADME, organism-based; procedure, shortened: as §2
[15] = Plasma concentration in Sprague-Dawley rat at 10 mg/kg, po administered via gavage every 24 hrs measured at 4 hrs post last dose by LC-MS/MS analysis; type: ADME, organism-based; procedure, shortened: as §2
[16] = Plasma concentration in Sprague-Dawley rat at 10 mg/kg, po administered via gavage every 24 hrs measured at 8 hrs post last dose by LC-MS/MS analysis; type: ADME, organism-based; procedure, shortened: as §2
[17] = Drug uptake in Sprague-Dawley rat myocardium at 10 mg/kg, po administered via gavage every 24 hrs measured at 1 hr post last dose by LC-MS/MS analysis; type: ADME, organism-based; settings: read-out: Drug uptake; procedure, shortened: as §2
[18] = Drug uptake in Sprague-Dawley rat myocardium at 10 mg/kg, po administered via gavage every 24 hrs measured at 8 hrs post last dose by LC-MS/MS analysis; type: ADME, organism-based; settings: read-out: Drug uptake; procedure, shortened: as §2
[19] = Ratio of drug level in myocardium to plasma in BALB/c mouse at 10 mg/kg, po administered via gavage every 24 hrs for 7 days measured 1 hr post last dose by LC-MS/MS analysis; type: ADME, organism-based; settings: myocardium and plasma; procedure, shortened: as §1
[20] = Ratio of drug level in myocardium to plasma in BALB/c mouse at 10 mg/kg, po administered via gavage every 24 hrs for 7 days measured 4 hrs post last dose by LC-MS/MS analysis; type: ADME, organism-based; settings: myocardium and plasma; procedure, shortened: as §1
[21] = Ratio of drug level in myocardium to plasma in BALB/c mouse at 10 mg/kg, po administered via gavage every 24 hrs for 7 days measured 8 hrs post last dose by LC-MS/MS analysis; type: ADME, organism-based; settings: myocardium and plasma; procedure, shortened: as §1
[22] = Ratio of drug level in myocardium to plasma in Sprague-Dawley rat at 10 mg/kg, po administered via gavage every 24 hrs measured at 1 hr post dose by LC-MS/MS analysis; type: ADME, organism-based; settings: myocardium and plasma; procedure, shortened: as §2
[23] = Ratio of drug level in myocardium to plasma in Sprague-Dawley rat at 10 mg/kg, po administered via gavage every 24 hrs measured at 8 hrs post dose by LC-MS/MS analysis; type: ADME, organism-based; settings: myocardium and plasma; procedure, shortened: as §2
[24] = Ratio of AUC (0 to 24 hrs) in myocardium to plasma in BALB/c mouse at 10 mg/kg, po administered via gavage every 24 hrs for 7 days measured post last dose by LC-MS/MS analysis; type: ADME, organism-based; settings: myocardium and plasma, read-out: Ratio AUC; procedure, shortened: as §1
Heart [25] = assay: Cardioprotective activity in Langendorff perfused C57BL/6 mouse heart assessed as increase in cardiac contractility at 2 uM perfused for 30 mins in presence of high fat relative to control; type: functional
Procedure, shortened: (§3)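 Isolated C57BL/6 hearts (25-30 g) retrogradely perfused at constant 80 mmHg, 37 °C, 95% O2/5% CO2, with modified Krebs containing 1.2 mM sodium palmitate conjugated to 3% BSA. After 10 min stabilisation, 30 min perfusion with control buffer or compound at 2 or 10 µM. LVdP/dt max and min derived from LV pressure over 40 min; mean ± SEM, n = 12-19, 1-way ANOVA with Bonferroni.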

Heart [26] = assay: Cardioprotective activity in Langendorff perfused C57BL/6 mouse heart assessed as increase in cardiac relaxation at 2 uM perfused for 30 mins in presence of high fat relative to control; type: functional; procedure, shortened: as §3

What does the source list for C1CCC(C(CC2CCCCN2)C2CCCC2)CC1 (centres undefined)?
half-life at 3 µM [1]: > 150 min; half-life at 3 µM [2]: 19 min; half-life at 5 µM (CYP2D6): 16 min; IC50 [3]: 11 µM; Stability [4]: Stable

Which concentration at 1 h [5] does the source give for C1CCC(C(CC2CCCCN2)C2CCCCC2)CC1 (racemic) [PERHEXILINE] here?
Its concentration at 1 h is 664 ng/mL.

And the half-life at 3 µM [1]?
The half-life at 3 µM was 100 min.

What about the half-life at 3 µM [2] of the same compound?
Its half-life at 3 µM is 21 min.

And the half-life at 5 µM (CYP2D6)?
Its half-life at 5 µM is 14 min.

And the IC50 [3]?
The IC50 was 11 µM.

What about the concentration at 1 h [6] of the same compound?
The concentration at 1 h was 116 ng/mL.

What about the concentration at 4 h [7] of the same compound?
The concentration at 4 h was 28.3 ng/mL.

What about the concentration at 8 h [8] of the same compound?
Its concentration at 8 h is 6 ng/mL.

What about the concentration at 4 h [9] of the same compound?
Its concentration at 4 h is 126 ng/mL.

And the concentration at 8 h [10]?
The concentration at 8 h was 29.2 ng/mL.

And the AUC at 24 h [11]?
The AUC at 24 h was 876 ng·h/mL.

What about the AUC at 24 h [12] of the same compound?
The AUC at 24 h was 2110 ng·h/mL.

And the concentration at 1 h [13]?
The concentration at 1 h was 99.9 ng/mL.

What about the concentration at 2 h [14] of the same compound?
The concentration at 2 h was 113 ng/mL.

What about the concentration at 4 h [15] of the same compound?
The concentration at 4 h was 97.4 ng/mL.

And the concentration at 8 h [16]?
The concentration at 8 h was 31.4 ng/mL.

What about the concentration at 1 h [17] of the same compound?
The concentration at 1 h was 1900 ng/mL.

And the concentration at 8 h [18]?
The concentration at 8 h was 361 ng/mL.

What about the Kp at 1 h [19] of the same compound?
The Kp at 1 h was 5.7.

And the Kp at 4 h [20]?
The Kp at 4 h was 4.9.

And the Kp at 8 h [21]?
Its Kp at 8 h is 4.8.

And the Kp at 1 h [22]?
The Kp at 1 h was 19.

What about the Kp at 8 h [23] of the same compound?
Its Kp at 8 h is 11.5.

And the Kp [24]?
Its Kp is 2.4.

What about the “fold change (FC)” value (Heart [25]) of the same compound?
Its value is 2.1.

What about the “fold change (FC)” value (Heart [26]) of the same compound?
The value was 3.2.

What does the source list for C1CCC(C(CC2CCCCN2)C2CCC2)CC1 (centres undefined)?
half-life at 3 µM [1]: > 200 min; half-life at 3 µM [2]: 10 min; Stability [4]: Stable

Which results are given for C1CCC(C(CC2CCCCN2)C2CC2)CC1 (centres undefined)?
half-life at 3 µM [1]: 124 min; half-life at 3 µM [2]: 3 min; Stability [4]: Stable

For C1CCC(C(C[C@@H]2CCCCN2)C2CCCCC2)CC1, which half-life at 3 µM [1] is on record?
The half-life at 3 µM was 65 min.

And the half-life at 3 µM [2]?
Its half-life at 3 µM is 11 min.

What about the IC50 [3] of the same compound?
The IC50 was 14 µM.

For C1CCC(CC(C2CCCC2)C2CCCC2)NC1 (centres undefined), which half-life at 3 µM [1] is on record?
The half-life at 3 µM was 50 min.

And the half-life at 3 µM [2]?
The half-life at 3 µM was 14 min.

And the IC50 [3]?
The IC50 was 19 µM.

And the Stability [4]?
The Stability was “Stable”.

— ChEMBL document CHEMBL4043075, “Development of Fluorinated Analogues of Perhexiline with Improved Pharmacokinetic Properties and Retained Efficacy” (J Med Chem, 2017)
